{"source": "paper PMC3055681", "about": "(Neuropsychopharmacology : official publication of the …, 2010)", "key": {"α4β2 nAChRs": {"test_system": "α4β2 nAChRs", "conditions": "ref Glick et al., 2000; cited from earlier work"}, "humans": {"test_system": "humans", "conditions": "cited from earlier work"}, "[1]": {"conditions": "oral administration, ref Shaffer et al., 2009, cited from earlier work"}, "[2]": {"test_system": "rats self-administering 10% ethanol", "test": "Repeated", "type": "in vivo", "how_it_was_run": "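Rats trained on FR3 10% ethanol self-administration reached stable baseline and were randomised to drug or saline. Test compound (10 mg/kg s.c.) or saline was given 30 min before each session on 5 consecutive days, with lever presses recorded daily. Post-treatment baseline was taken 24 h after the last dose. The day after a cage change (day 3) was excluded. Analysis was two-way ANOVA with Newman–Keuls (n = 6–7).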"}, "human α4β2 nAChRs": {"target": "human α4β2 nAChRs (Homo sapiens, UniProt P17787+P43681)", "sequence (P43681 29-627 limits assumed)": "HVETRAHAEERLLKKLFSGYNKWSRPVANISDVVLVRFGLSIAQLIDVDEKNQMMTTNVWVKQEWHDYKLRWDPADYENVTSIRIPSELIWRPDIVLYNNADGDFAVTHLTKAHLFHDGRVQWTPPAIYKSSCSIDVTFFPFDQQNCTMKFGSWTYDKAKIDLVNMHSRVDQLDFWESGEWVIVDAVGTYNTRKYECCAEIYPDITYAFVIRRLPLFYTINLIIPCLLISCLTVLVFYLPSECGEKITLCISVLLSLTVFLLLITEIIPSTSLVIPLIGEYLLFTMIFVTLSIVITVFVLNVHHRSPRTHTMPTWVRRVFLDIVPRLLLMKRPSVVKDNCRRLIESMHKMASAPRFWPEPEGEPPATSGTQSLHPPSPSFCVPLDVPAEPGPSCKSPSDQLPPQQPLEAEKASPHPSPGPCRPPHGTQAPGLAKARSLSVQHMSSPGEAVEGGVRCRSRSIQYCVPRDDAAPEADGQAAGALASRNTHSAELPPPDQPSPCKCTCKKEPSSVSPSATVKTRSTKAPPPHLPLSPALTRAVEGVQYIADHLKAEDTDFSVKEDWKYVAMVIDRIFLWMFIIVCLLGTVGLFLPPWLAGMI", "sequence (P17787 26-502)": "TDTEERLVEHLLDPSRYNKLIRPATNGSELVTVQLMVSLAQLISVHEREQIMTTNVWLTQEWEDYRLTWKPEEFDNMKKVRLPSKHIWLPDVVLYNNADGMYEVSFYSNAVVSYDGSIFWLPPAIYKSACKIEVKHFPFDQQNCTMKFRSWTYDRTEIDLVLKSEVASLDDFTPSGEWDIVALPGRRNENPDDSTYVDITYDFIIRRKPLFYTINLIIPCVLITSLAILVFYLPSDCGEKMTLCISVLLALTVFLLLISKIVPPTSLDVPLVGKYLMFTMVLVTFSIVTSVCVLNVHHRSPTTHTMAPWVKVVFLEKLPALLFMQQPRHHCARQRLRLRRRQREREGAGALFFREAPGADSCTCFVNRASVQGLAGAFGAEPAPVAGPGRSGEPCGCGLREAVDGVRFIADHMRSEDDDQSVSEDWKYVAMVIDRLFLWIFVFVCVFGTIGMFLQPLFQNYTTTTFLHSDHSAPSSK", "type": "cell-based", "how_it_was_run": "(§1)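 HEK293 lines stably transfected with human α3β4 or α4β2 nAChRs. Cells were loaded in growth medium with Calcium Green-1 (2 µM final) mixed 1:1 with 20% pluronic F-127, then read on FLIPR (ex 488, em 516 nm). Agonism was a single compound addition compared with 100 µM ACh. Inhibition used 2 min pretreatment then 30 µM ACh, with ΔF taken relative to vehicle-pretreated wells. Runs were in quadruplicate, with EC50/IC50 from concentration curves.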"}, "[3]": {"test_system": "Wistar rats self-administering 10% ethanol", "test": "Operant self-administration of 10% ethanol", "type": "in vivo", "conditions": "10 mg/kg s.c., 30 minutes before session", "how_it_was_run": "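Wistar rats were trained on FR3 (0.1 ml reward), 30 min daily sessions Mon–Fri, to press for 10% (v/v) ethanol. Test compound or saline was given s.c. either 30 min or 2 h before the session, depending on compound. Injections were 7 days apart in a Latin square, with the normal schedule between them. Active lever presses were analysed by repeated-measures ANOVA with Newman–Keuls (n = 8–13).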"}, "α6/4β4 nAChRs": {"target": "α6/4β4 nAChRs (Homo sapiens, UniProt P30926+P43681+Q15825)", "sequence (Q15825 26-239)": "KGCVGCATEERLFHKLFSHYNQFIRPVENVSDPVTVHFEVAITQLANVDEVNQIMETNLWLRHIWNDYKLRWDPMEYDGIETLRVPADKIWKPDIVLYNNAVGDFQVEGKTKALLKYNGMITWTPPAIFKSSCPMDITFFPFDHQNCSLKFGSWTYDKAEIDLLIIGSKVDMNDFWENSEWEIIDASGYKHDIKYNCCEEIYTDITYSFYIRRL", "sequence (P43681 241-627)": "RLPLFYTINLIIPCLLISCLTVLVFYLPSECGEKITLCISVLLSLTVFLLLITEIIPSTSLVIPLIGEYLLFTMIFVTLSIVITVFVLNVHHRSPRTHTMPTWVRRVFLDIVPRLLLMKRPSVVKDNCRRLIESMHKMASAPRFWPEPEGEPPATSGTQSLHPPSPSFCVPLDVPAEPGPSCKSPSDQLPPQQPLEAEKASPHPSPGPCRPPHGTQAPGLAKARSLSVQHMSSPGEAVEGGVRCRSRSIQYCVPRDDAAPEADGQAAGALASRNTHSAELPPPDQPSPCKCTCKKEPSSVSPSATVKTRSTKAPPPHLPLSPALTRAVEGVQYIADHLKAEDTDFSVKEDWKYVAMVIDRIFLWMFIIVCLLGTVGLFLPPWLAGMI", "sequence (P30926 22-498)": "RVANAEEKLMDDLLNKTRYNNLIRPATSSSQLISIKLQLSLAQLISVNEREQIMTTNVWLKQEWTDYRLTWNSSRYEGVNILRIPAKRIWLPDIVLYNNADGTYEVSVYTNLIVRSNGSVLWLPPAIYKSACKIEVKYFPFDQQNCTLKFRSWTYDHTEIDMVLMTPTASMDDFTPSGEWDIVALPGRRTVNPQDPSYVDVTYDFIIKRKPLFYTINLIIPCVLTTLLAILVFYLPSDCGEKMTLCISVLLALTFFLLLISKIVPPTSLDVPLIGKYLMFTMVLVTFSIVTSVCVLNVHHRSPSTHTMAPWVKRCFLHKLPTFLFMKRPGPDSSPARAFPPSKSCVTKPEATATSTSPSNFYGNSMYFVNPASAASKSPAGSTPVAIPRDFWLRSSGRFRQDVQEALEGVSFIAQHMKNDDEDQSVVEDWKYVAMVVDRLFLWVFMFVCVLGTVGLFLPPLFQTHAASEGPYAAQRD", "test": "Binding affinity for α6/4β4 nAChRs", "conditions": "ratio of binding affinities"}, "[4]": {"test": "Rat pharmacokinetics, unbound brain concentrations", "type": "in vivo, Sprague-Dawley rats", "how_it_was_run": "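Sprague-Dawley rats were dosed s.c. at 1, 5 or 10 mg/kg. Unbound brain concentration (Cb,u) was estimated over time using an LC-MS/MS assay combined with tissue binding, with values in nM and n = 2 per time point.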"}, "human α3β4 nAChRs [5]": {"target": "T1, human α3β4 nAChRs (Homo sapiens, UniProt P30926+P32297)", "T1 sequence (P32297 32-505)": "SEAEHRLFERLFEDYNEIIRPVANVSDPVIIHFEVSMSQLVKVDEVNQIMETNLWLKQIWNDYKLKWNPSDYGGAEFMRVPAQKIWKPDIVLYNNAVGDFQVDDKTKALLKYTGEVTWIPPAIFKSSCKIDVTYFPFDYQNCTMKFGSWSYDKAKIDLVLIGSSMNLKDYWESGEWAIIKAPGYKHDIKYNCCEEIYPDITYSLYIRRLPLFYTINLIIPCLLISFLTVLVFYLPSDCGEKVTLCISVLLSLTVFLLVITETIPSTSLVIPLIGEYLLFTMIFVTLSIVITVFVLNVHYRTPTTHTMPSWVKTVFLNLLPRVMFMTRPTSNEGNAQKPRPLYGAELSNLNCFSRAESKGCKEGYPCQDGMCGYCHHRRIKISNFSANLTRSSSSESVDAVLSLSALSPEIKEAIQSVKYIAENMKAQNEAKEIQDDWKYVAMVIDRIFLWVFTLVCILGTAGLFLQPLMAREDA", "T1 sequence (P30926 22-498)": "as the sequence (P30926 22-498) above", "type": "cell-based", "how_it_was_run": "as §1"}, "[6]": {"conditions": "in vivo; ref Obach et al., 2006; Shaffer et al., 2009; cited from earlier work"}, "[7]": {"test_system": "Wistar rats consuming 20% ethanol", "test": "Intermittent access 20% ethanol two-bottle-choice drinking paradigm", "type": "in vivo", "how_it_was_run": "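Individually housed rats on a reversed 12-h light cycle had intermittent access to 20% (v/v) ethanol versus water in a two-bottle choice. Once baseline drinking was stable, test compound or saline was given s.c. 30 min before bottles were presented. Injections were 7 days apart in a Latin square, each rat serving as its own control. Intake (g/kg) and preference were measured at 30 min, 6 h and 24 h. Analysis was repeated-measures ANOVA with Newman–Keuls.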"}, "rats consuming ethanol": {"test_system": "rats consuming ethanol", "conditions": "1 and 2 mg/kg; ref Steensland et al., 2007; cited from earlier work"}, "human α3β4 nAChRs [8]": {"target": "T1, human α3β4 nAChRs", "conditions": "ref Rollema et al., 2007; cited from earlier work"}, "[9]": {"conditions": "clinically tested as a smoking cessation aid, ref Pfizer, data on file"}, "[10]": {"conditions": "male, Sprague-Dawley, rat, brain (unbound), subcutaneous, 10 mg/kg"}}, "note": "Entries after “also recorded” stand apart in the source; their conditions may differ. Read-outs that look alike come from different tables or passages of the source.", "data": [{"smiles": "COCC[C@H]1CC2CN3CCc4c([nH]c5ccccc45)[C@](C(=O)OC)(C2)[C@H]13", "note": "[18-MC, 18-methoxycoronaridine]", "values": [{"measurement": "effect at α4β2 nAChRs", "setting": "α4β2 nAChRs", "value": "no effect"}]}, {"smiles": "FC(F)(F)c1ccc2c(c1)[C@@H]1CNC[C@H]2C1", "note": "[CP-601932, (1S,5R)-2,3,4,5-tetrahydro-7-(trifluoromethyl)-1,5-methano-1H-3-benzazepine]", "values": [{"measurement": "side effects indicative of ganglion blocking effects", "setting": "humans; clinical trial as potential smoking cessation aid", "value": "did not show side effects indicative of ganglion blocking effects"}, {"measurement": "abstinence rate", "setting": "humans; [9]", "value": "moderate two-fold increase in abstinence rate that was not statistically significant"}, {"measurement": "tolerability / safety in humans", "setting": "humans; [9]", "value": "safe in humans; also recorded: generally well tolerated"}, {"measurement": "brain penetration", "setting": "[1]; rats", "value": "extensive brain penetration"}, {"measurement": "absorption", "setting": "[1]", "value": "well absorbed"}, {"measurement": "half-life", "setting": "[1]", "value": "long half-life"}, {"measurement": "rebound in active lever presses after end of chronic treatment", "setting": "[2]; 10 mg/kg s.c. for 5 days, compared to baseline", "value": "no rebound increase in active lever presses"}, {"measurement": "active lever presses for 10% ethanol vs vehicle", "setting": "[2]; 10 mg/kg s.c. once per day for 5 consecutive days, 30 minutes before session", "value": "decreased active lever presses"}, {"measurement": "EC50", "setting": "human α4β2 nAChRs", "value": "> 30000", "unit": "nM"}, {"measurement": "IC50", "setting": "human α4β2 nAChRs", "value": "114 ± 29", "unit": "nM"}, {"measurement": "Activation of α4β2 nAChRs (Ca2+ fluorescence)", "setting": "human α4β2 nAChRs; α4β2", "value": "no measurable change in Ca2+-fluoresence"}, {"measurement": "active lever presses for 10% ethanol vs vehicle", "setting": "[3]", "value": "significantly decreased the number of presses on the active lever"}, {"measurement": "fold higher affinity for α3β4 than for α6/4β4 nAChRs", "setting": "α6/4β4 nAChRs", "value": "at least 10 fold"}, {"measurement": "maximal unbound brain concentration Cb,u", "setting": "[4]; 10 mg/kg s.c., at 30 minutes", "value": 710, "unit": "nM"}, {"measurement": "concentration at 5 h", "setting": "[4]; [10]", "value": 530, "unit": "nM"}, {"measurement": "concentration at 24 h", "setting": "[4]; [10]", "value": 85, "unit": "nM"}, {"measurement": "EC50", "setting": "human α3β4 nAChRs [5]; Activation EC50, α3β4, vs 100 μM ACh", "value": "2920 ± 320", "unit": "nM"}, {"measurement": "IC50", "setting": "human α3β4 nAChRs [5]; IC50 for inhibition of α3β4 nAChRs, range given in text for both compounds", "value": "100 to 300", "unit": "nM"}, {"measurement": "IC50", "setting": "human α3β4 nAChRs [5]; Inhibition IC50, α3β4, 2 min pre-application, 30 μM ACh challenge", "value": "257 ± 41", "unit": "nM"}, {"measurement": "active metabolites", "setting": "[6]", "value": "not formed in vivo"}, {"measurement": "ethanol consumption vs vehicle", "setting": "[7]; 5 mg/kg s.c., at 30 minutes", "value": "significantly decreased high voluntary ethanol consumption"}, {"measurement": "ethanol consumption vs vehicle", "setting": "[7]; 10 mg/kg s.c., 6 h and 24 h time points", "value": "decreased ethanol consumption"}, {"measurement": "ethanol consumption vs vehicle", "setting": "[7]; 10 mg/kg s.c., at 30 minutes", "value": "significantly decreased high voluntary ethanol consumption"}, {"measurement": "preference for ethanol over water vs vehicle", "setting": "[7]; highest dose (10 mg/kg s.c.), all time points", "value": "decreased the preference for ethanol over water"}]}, {"smiles": "c1cnc2cc3c(cc2n1)[C@@H]1CNC[C@H]3C1", "note": "[Varenicline]", "values": [{"measurement": "ethanol intake", "setting": "rats consuming ethanol", "value": "significantly reduce ethanol intake"}, {"measurement": "Activation Efficacy (% vs ACh)", "setting": "human α3β4 nAChRs [8]", "value": "93.5 ± 1.4 (5) % vs ACh"}, {"measurement": "active metabolites", "setting": "[6]", "value": "not formed in vivo"}]}]}
